Screening results deposited in PubChem by several laboratories.
Calb biofilm kill = mixtures killing C. albicans biofilm | hit rate 0.02% among 120,000 | inhibition, % at 7.6 µM | AID 1242 | C. albicans biofilm persisters + clotrimazole, fluorescence viability; primary screen in compound mixtures of four per well;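 further: compounds exposed to preformed 24 h biofilms for 48 h; 0% = untreated biofilm control and 100% = clotrimazole plus chlorhexidine kill blank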
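System: C. albicans CAF4-2 wild-type biofilms; Medium: RPMI/MOPS medium, pH 7.0; Reagent: Clotrimazole, 50 µg/mL; Times: biofilm formation 24 h, compound exposure 48 h, 37 °C; Detection: 2-h Alamar Blue fluorescence, 535/590 nm excitation/emission; Evaluation: percent inhibition of biofilm viability.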
ROMK mod = modulators of human ROMK potassium channel; P48048; Tet-inducible ROMK, thallium flux fluorescence; actives lie on both sides; B-score at 10 µM; hit rate 2% among 130,000; AID 1918;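 active means signal ratio slope over the read window, or its plate-corrected B-score, at least 3 SD from the plate mean, either direction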;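 further: B-score of the F/F0 ratio slope over 7 to 12 s after thallium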
Target sequence (P48048 whole entry, looked up): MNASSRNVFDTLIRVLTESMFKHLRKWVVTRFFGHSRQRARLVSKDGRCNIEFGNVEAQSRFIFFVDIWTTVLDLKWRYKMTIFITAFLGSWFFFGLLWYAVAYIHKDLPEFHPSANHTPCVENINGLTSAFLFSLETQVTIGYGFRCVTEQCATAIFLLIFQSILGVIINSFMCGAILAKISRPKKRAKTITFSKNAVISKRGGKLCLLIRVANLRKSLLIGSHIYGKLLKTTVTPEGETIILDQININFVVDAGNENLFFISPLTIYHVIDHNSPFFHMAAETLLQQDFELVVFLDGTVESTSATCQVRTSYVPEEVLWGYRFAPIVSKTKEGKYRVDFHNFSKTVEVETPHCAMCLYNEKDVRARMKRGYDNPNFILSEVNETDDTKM
ROMK retest = confirmation of human ROMK potassium channel modulators. ROMK thallium flux, fluorescence ratio; active compounds read low. hit rate 54% among 3,000. shares compounds with ROMK mod. normalized thallium flux (F/F0 slope) at 10 µM;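 active means Flux at 10 µM at least 3 SD below or above vehicle control mean in one or both replicates; inconclusive means no clear call, values can overlap the other calls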
Numbers without * were called inactive; ? = inconclusive; · = no result shown. Shown is part of a subset that was picked to be rich in hits.

SMILES | Calb biofilm kill | ROMK mod | ROMK retest
COc1ccc(S(=O)(=O)N2CCOCC2)cc1NC(=O)CN(C)Cc1c(F)cccc1Cl | 6 | -0.37 | ·
COc1cccc(OCCn2cccc2/C=C2/C(=N)N3OC(C)=CC3=NC2=O)c1 | 15 | -3.3* | 0.077
CCC(=O)N(C)CCc1cc2c(c(OC)c1/C=N/NC(=O)c1ccncc1)OCO2 | 15 | -2* | 0.072
COc1cc(C2Oc3ccccc3C=C2[N+](=O)[O-])cc(OC)c1OC (stereo unspecified) | 13 | -7* | 0.033*
Cc1nc(N)nc(N)c1/C=C/C(C)(C)c1ccc(Cl)cc1 | 5 | -3.8* | 0.064*
N#CC1=C(N)C(C#N)(C#N)C(c2cccnc2)C2COCC=C12 (stereo unspecified) | · | -6.1* | 0.057*
CN(C)c1ccc(NC(N)=S)cc1 | -2 | 0.64 | ·
CN1CCC(NC(=O)c2cccs2)CC1 | · | · | 0.075
CCCS(=O)(=O)c1c(S(=O)(=O)CCC)c2cc(CC)ccn2c1C(=O)OC | · | -0.4 | ·
CCCNS(=O)(=O)c1ccc(OCC(=O)NCCCOC)cc1 | 9 | 0.85 | ·
CCNC(=O)CSc1nc(-c2ccc(F)cc2)cs1 | 13 | -0.57 | ·
CC(=O)c1cccc(N2C(=O)C3C(C(=O)Nc4cc(C)on4)C4(C)C=CC3(O4)C2C(=O)NC(C)(C)C)c1 (stereo unspecified) | 11 | -0.14 | ·
CC(C)(C)C(=O)c1no[n+]([O-])c1/C(=N/O)C(C)(C)C | · | -0.76 | ·
Cc1oc(-c2ccc(Cl)cc2)nc1CN1CCCC(C(=O)NCc2ccccn2)C1 (stereo unspecified) | · | -0.29 | ·
Cn1c(-c2ccccc2)c(C=O)c2ccccc21 | 18 | -0.22 | ·
COc1ccc(NC(=O)CN2CCN(CC(=O)Nc3ccccc3Cl)CC2)c(OC)c1 | · | -0.54 | ·
COc1cccc(/C=N/Nc2ncnc3scc(-c4ccccc4)c23)c1OC | · | -0.64 | ·
CCC(COC(=O)Nc1ccccc1)NC(=O)OC(C)C (stereo unspecified) | -3 | -0.022 | ·
CC1(C)NC(=O)N(CC(O)COc2ccc(-c3ccccc3)cc2)C1=O (stereo unspecified) | · | -1.3 | ·
O=C(NCc1ccccn1)C12CC3CC(CC(C3)C1)C2 | 11 | -0.0088 | ·
C=CCNC(=O)/C(C#N)=C/c1ccc(SC)cc1 | 13 | -4.5* | 0.053*
CCOC(=O)C1=C(C)NC(C)=C(C(=O)OC)C1c1cccc(Cl)c1Cl (stereo unspecified) | 16 | · | 0.073
CCOC(=O)CSc1nc(C(C)C)nc2sc(C)c(C)c12 | 6 | -0.042 | ·
CCOC(=O)C1(CCOc2ccccc2)CCN(Cc2ccncc2)CC1 | 14 | · | ·
CN(C)CCNC(=O)c1ccc(Sc2ccc(Br)cc2)c([N+](=O)[O-])c1 | 21 | -2.8* | 0.063*
SMILES | Calb biofilm kill | ROMK mod | ROMK retest
Cc1ccc(N/C=C(\[N+](=O)[O-])S(=O)(=O)c2ccccc2)cc1 | 20 | 0.3 | ·
COc1ccc(-c2nc(CN3CCN(c4ncnc5ccccc45)CC3)c(C)o2)c(OC)c1 | 2 | -2.7* | 0.065*
Cc1cccc(Nc2ncccc2C(=O)O)c1C | · | · | 0.079
O=C(O)CCS(=O)(=O)c1nc(-c2cccs2)cc(C(F)(F)F)n1 | · | -0.59 | ·
COc1cc(OC)cc(C(=O)O/N=C(\N)c2ccccn2)c1 | 3 | · | ·
COc1ccc(CC(=O)NNc2ncnc3c2cnn3Cc2ccccc2)cc1OC | 5 | · | 0.078
COC(=O)C1C(c2ccccc2)C(C(=O)OCc2ccco2)C1c1ccccc1 (stereo unspecified) | 7 | -0.41 | ·
CCO/N=C(/C)c1c(O)cc(C(C)(C)C)n(-c2ccccc2)c1=O | 16 | -0.072 | ·
O=C(c1cccs1)c1coc2ccc(O)c(CN(CCO)CCO)c12 | · | -0.32 | ·
CCN(CC)c1ccc(/C=C2\CCC(/C=N/NC(=O)c3ccc(=O)n(C)c3)=C2N2CCOCC2)cc1 | 7 | · | 0.053*
COC(=O)[C@@]1(Cc2ccc(OC)cc2)[C@@H]2C(=CC(=O)[C@H]2CC(=O)C(=O)N(C)C)CN1C(=O)c1ccccc1 | 10 | -2.4 | ·
CCCCn1c(-c2ccccc2)nnc1-c1ccccc1 | · | -0.013 | ·
COc1cc(-c2n[nH]c(=S)n2-c2cccc(C(F)(F)F)c2)cc(OC)c1OC | 6 | · | ·
COc1ccc(N(CC(=O)NN=C2CCCC2)S(=O)(=O)c2ccccc2)cc1 | · | 1.8* | 0.088
CC(C)c1ccc(-n2c(-c3ccccc3)c[n+]3c2CCc2ccccc2-3)cc1 | 35* | -6* | 0.041*
COC(=O)N/N=C\c1ccc(-c2cc(Cl)c(Cl)cc2Cl)o1 | 5 | -0.99 | ·
COc1ccccc1/C=C/C1(C(=O)NC2CCCC2)CC(=O)N1c1ccc(F)cc1 (stereo unspecified) | 14 | -2.7 | ·
CCOc1ccccc1C(=O)Nc1nn[nH]n1 | -1 | 0.95 | ·
CCOc1ccc(C2C=C(c3ccc(F)cc3)Nc3ncnn32)cc1 (stereo unspecified) | · | -0.49 | ·
CCCNC(=O)C(CC)NS(=O)(=O)c1ccc(OC)cc1 (stereo unspecified) | · | 0.27 | ·
O=[N+]([O-])c1ccc(S(=O)(=O)N2CCN(Cc3c[nH]c4ccccc34)CC2)cc1 | · | -2.7* | 0.056*
COc1ccc(-c2nc(C=O)cs2)cc1 | 26 | · | ·
O=c1c2ccccc2nnn1COc1ccc(Cl)cc1Br | 7 | -0.64 | ·
CCOc1ccccc1C1C(C(=O)OC)=C(N)OC2=C1C(=O)CCC2 (stereo unspecified) | · | · | 0.079
Cc1ccc(CSc2ncnc3ccccc23)cc1 | 14 | -0.024 | ·
SMILES | Calb biofilm kill | ROMK mod | ROMK retest
O=C(NCc1ccco1)C1CCN(C(=O)c2cc3sccc3n2Cc2ccc(Cl)cc2)CC1 | · | -1.9 | ·
Cc1ccc(-n2ncc3c(NCc4cccnc4)ncnc32)c(C)c1 | -4 | -0.21 | 0.066*
COC(=O)c1sc(-c2ccc(C(C)(C)C)cc2)cc1NC(=O)COCC(=O)O | 16 | -11* | 0.085
Cc1cccc(OCC(=O)Nc2ccc(S(=O)(=O)Nc3cc(C)nc(C)n3)cc2)c1 | 16 | 0.38 | ·
CCN(CC)c1ccc(/C=N/NC(=O)c2cnccn2)cc1 | 11 | 3.7* | 0.1*
O=c1[nH]c2ccc(N=Cc3c(O)ccc4cc(Br)ccc34)cc2[nH]1 | 11 | -0.6 | ·
CC(=O)NCCNC(=O)c1ccc(Sc2ccccc2)c([N+](=O)[O-])c1 | 18 | -0.48 | ·
Cc1noc(NS(=O)(=O)c2ccc(N/C=C\C(=O)c3ccc(F)cc3)cc2)c1C | 12 | 3.9* | 0.083
CC(=O)C(Cl)C(=O)Nc1ccccc1 (stereo unspecified) | 8 | -5.4* | 0.046*
CCCCN(CC)S(=O)(=O)c1ccc(C(=O)N(CCCN(C)C)c2nc3cc(C)cc(C)c3s2)cc1 | 21 | -3.8* | 0.054*
COc1ccc(/C=C/C=C2\N=C(SC)SC2=O)cc1 | 10 | -0.88 | ·
Cn1c(C(=O)N2COCC2(C)C)cc2c(=O)n3ccccc3nc21 | · | 0.012 | ·
CCCCc1nnc(NC(=O)C(=O)OCC)s1 | 5 | 0.079 | ·
CC(C(=O)O)N1C(=O)c2ccccc2C1=O (stereo unspecified) | · | 2.9* | 0.078
COCCNC(=O)CSc1cc(=O)n(C)c2cc(Cl)ccc12 | 2 | -9.8* | 0.084
Cc1c(CN2CCC(CO)(Cc3ccccc3)CC2)c2ccccc2n1C | 29 | -2.4* | 0.06*
CC(C)Cn1cnc2c(c(-c3ccccc3)c(-c3ccccc3)n2Cc2ccco2)c1=N | · | -4.3* | 0.044*
Nc1ccnn1Cc1ccc(Br)s1 | 19 | · | ·
Cc1c(C(=O)Nc2ccncc2)oc2ccccc12 | · | · | 0.074
Cc1ccc(NC(=O)C2CCN(S(C)(=O)=O)CC2)cc1C | · | 1.6* | 0.077
CC(Oc1ccc(Cl)cc1Cl)C(=O)OCn1nnc2ccccc2c1=O (stereo unspecified) | · | 3.7* | 0.083
CC(C)(CNS(=O)(=O)c1ccc2c(c1)OCCO2)N1CCOCC1 | 19 | 0.1 | ·
COc1ccc(C2NC(=O)NC(C)=C2[N+](=O)[O-])cc1OC (stereo unspecified) | 18 | · | ·
O=C(O)c1ccccc1NC(=S)NC(=O)c1sc2ccccc2c1Cl | 5 | 3.1 | ·
CCOC(=O)c1ccc(COC(=O)c2ccc3c(c2)-c2ccccc2C3=O)cc1 | · | 0.014 | ·
